Source: PubChem BioAssay (Johns Hopkins Ion Channel Center)
TRPC6 activator – activates the mouse TRPC6 cation channel. Q61143. HEK293-TRPC6 membrane potential dye fluorescence; active compounds read high. B-score at 10 µM. hit rate 0.13% among 310,000. AID 2550;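 active means B-score of the integrated fluorescence ratio above library mean plus 3 SD, and starting fluorescence ratio within library mean plus 5 SD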;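 further: higher score means more depolarization so channel activation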
TRPC4 PAM – allosteric potentiators of mouse TRPC4 channel | Q9QUQ5 | HEK293 TRPC4beta/mu-opioid, DAMGO EC20, Fluo-4 Ca2+ flux; active compounds read high | B-score at 10 µM | AID 2227 | hit rate 0.42% among 310,000;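 active means B-score of calcium response area above 5 SD of library B-scores, with initial fluorescence ratio within 5 SD of library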;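 further: B-score of integrated fluorescence ratio over time as area under calcium response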
TRPC6 inhibitor – blocks the mouse TRPC6 cation channel; hit rate 1.1% among 310,000; Q61143; HEK293-TRPC6, membrane potential dye, ACh-evoked depolarization; active compounds read low; AID 2553; B-score at 10 µM;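 active means B-score under library mean minus 3 SD, initial fluorescence not abnormally high, positive integrated signal ratio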;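 further: B-score derived from integrated fluorescence ratio over the kinetic read; more negative B-score means stronger inhibition of depolarization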
TRPC4 agonist – activators of mouse TRPC4 channel. Q9QUQ5. HEK293 TRPC4beta/mu-opioid, Fluo4 calcium fluorescence; active compounds read high. B-score at 10 µM. hit rate 0.49% among 310,000;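 active means B-score above 5 SD of library B-scores, and initial fluorescence ratio not above library mean plus 5 SD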;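 further: positive B-score marks a calcium rise read as TRPC4 activation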
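Material: TRPC4beta and mu-opioid receptor HEK293 stable cells | Incubation: 45 min room-temperature Fluo4 loading, 110 s read | Detection: Kinetic Fluo4 calcium fluorescence | Measure: Integrated baseline-normalised fluorescence ratio, converted to per-well B score | Benchmarks: Low control buffer alone, high control maximal DAMGO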
TRPC4 block – blocks the mouse TRPC4 cation channel | Q9QUQ5 | HEK293 TRPC4beta/mu-opioid, DAMGO-evoked Fluo4 calcium flux; active compounds read low | B-score at 10 µM | hit rate 0.39% among 300,000 | AID 2247;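 active means B-score over 3 SD under the library average, no early fluorescence shift, positive overall ratio signal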
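System: stable TRPC4beta/mu-opioid receptor HEK293 cells; Dosing: single-point compound dosing; Measured by: Fluo4 Ca2+ flux fluorescence; Read-out basis: per-well B score of integrated baseline-normalized Fluo4 ratio.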
* = called active by the depositor; i = inactive. In the library only some 2.3% were active in any assay of this set; here they are far more common.

SMILES	TRPC6 activator	TRPC4 PAM	TRPC6 inhibitor	TRPC4 agonist	TRPC4 block
COc1ccc(CCNCc2c(OC)ccc3ccccc23)cc1OC	i	i	i	i	i
CCOC(=O)CC(NS(=O)(=O)c1ccc(OC)c(C)c1)c1cccc([N+](=O)[O-])c1 (centres undefined)	i	i	i	i	-6*
CN(C)CCCN(C(=O)c1ccc(S(=O)(=O)N(C)C2CCCCC2)cc1)c1nc2ccc(F)cc2s1	i	i	i	140*	i
CN(Cc1ccccc1)C(=O)COc1cccnc1[N+](=O)[O-]	i	i	i	i	i
Cc1[nH]c2ccccc2c1C(=O)CSc1ccc(Cl)cc1	i	i	i	i	i
CCOc1ccc(-c2cc(NC(=O)c3c(F)cccc3F)c(C(=O)O)s2)cc1	i	i	i	i	-5*
c1ccc(-c2cc3c(N4CCN(c5ccccc5)CC4)ncnc3s2)cc1	i	i	i	i	i
COC(=O)CCNC(=O)c1ccc2nc(Cc3ccc(OC)c(OC)c3)oc2c1	i	i	i	i	i
CC1(S(=O)(=O)O)CC(=O)c2ccccc2C1=O (centres undefined)	i	i	i	i	i
NN=C1c2cc([N+](=O)[O-])ccc2-c2ccc([N+](=O)[O-])cc21	i	18*	i	i	i
Cc1cccc(Cn2c(C(C)(C)C)cc3cccnc32)c1	i	i	i	i	-6*
COc1ccc(C)cc1S(=O)(=O)NC1CCCC1	i	i	i	i	i
Cc1cc(C[n+]2ncsc2N)c2ncccc2c1	i	i	i	i	i
CC(=O)c1c(C)nn(CC(=O)NC2CCCN(Cc3ccc(CC(C)C)cc3)C2)c1C (centres undefined)	i	i	i	111*	i
COC(=O)c1c(-c2c(Cl)cccc2Cl)noc1C(=O)NNC(=O)N(C)C	i	i	i	i	i
CCOC(=O)Cn1c(-c2ccccn2)nc2ccccc21	i	i	i	i	i
COc1ccc(Cl)cc1C(=O)Nc1ccccc1N1CCN(C)CC1	i	i	i	126*	i
COc1cc(NC(=O)CCN2CCN(C/C=C/c3ccccc3)CC2)cc(OC)c1	i	10*	i	73*	i
O=C(NNC(=S)NC(=O)c1ccccc1Cl)c1cccc([N+](=O)[O-])c1	i	i	i	106*	i
O=C(Nc1cccc(Cl)c1)N1CCN(C/C=C/c2ccccc2)CC1	i	26*	i	i	i
N=c1oc2ccc(Cl)cc2cc1C(=O)NC1CCCCCC1	i	18*	i	i	i
CCCn1c(=N)n(CC(=O)c2ccc([N+](=O)[O-])cc2)c2ccccc21	i	i	i	i	i
C=CCN(CC=C)CCOc1ccccc1	i	12*	i	i	i
COCc1ccc(C(=O)N(C)C2CCCN(Cc3ccccc3F)C2)o1 (centres undefined)	i	i	i	i	i
CC(C)OCCCNC(=O)COc1ccc2oc3c(c2c1)CCCC3	i	i	i	i	i
SMILES	TRPC6 activator	TRPC4 PAM	TRPC6 inhibitor	TRPC4 agonist	TRPC4 block
O=C(c1ccc2c(c1)OCO2)C1CCCN(Cc2cccn2-c2cccnc2)C1 (centres undefined)	i	i	i	i	-6*
NC(=O)C1CCCN(CCc2ccccc2)C1 (centres undefined)	i	i	i	103*	i
COc1ccc(/C=C2\SC(=S)N(CC3CCCO3)C2=O)cc1 (centres undefined)	i	i	i	i	i
COC(=O)c1ccccc1NC(=O)NC1CC1	i	i	i	i	i
CCN(C(=O)c1c(-c2ccccc2Cl)noc1C)C1CCCCC1	i	i	i	i	-6*
CCCN1Cc2cccc(C(=O)N3CCN(c4cc(Cl)ccc4C)CC3)c2C1=O	i	15*	i	i	i
Cc1ccc(C(=O)OCCN2CCN(c3ncc(C(F)(F)F)cc3Cl)CC2)cc1	i	16*	i	i	i
Cc1cc(NC(=O)C(C)SCC(=O)OCc2c(Cl)cccc2Cl)no1 (centres undefined)	i	i	i	i	i
CCOc1cccc2sc(N3CCN(C(=O)c4ccc5ncsc5c4)CC3)nc12	i	i	i	i	i
CCCCN(CC)CCCNC(=S)Nc1ccc2nc3n(c(=O)c2c1)CCCCC3	i	10*	i	i	i
Cc1c([N+](=O)[O-])nnn1-c1cc(Cl)cc(Cl)c1	i	i	i	i	i
O=C(COC(=O)c1cc2c(s1)CCCCC2)NC1CCS(=O)(=O)C1 (centres undefined)	i	88*	i	i	i
Cc1ccc(S(=O)(=O)N(CC(=O)c2ccccc2)C(=O)N2CCN(C)CC2)cc1	i	i	i	i	i
CN(C)C(CNC(=O)Nc1cccc(Cl)c1)c1cccnc1 (centres undefined)	i	i	i	65*	i
Cc1ccc(C)c(OCCCN2CCCC2)c1	i	11*	i	i	i
CCOc1ccc(Br)cc1S(=O)(=O)Nc1ncn[nH]1	i	i	i	i	i
COc1ccc(-c2cc(C(F)(F)F)n3nc(C(=O)N4CCN(C(=O)c5ccco5)CC4)cc3n2)cc1	i	i	i	i	i
Cc1ccc(-c2nn(-c3ccccc3)cc2CSC(=N)N)cc1	i	i	i	68*	i
Cc1ccccc1-c1nnc(SCC(=O)N2CCCC2)o1	i	i	i	i	i
Cc1ccn2c(NC3CCCCC3)c(C)nc2c1	i	i	i	i	i
COc1cc(CN2CCN(C(=O)c3cccc4ccccc34)CC2)cc(OC)c1OC	i	i	i	i	i
